Assay results from ChEMBL document CHEMBL1629488, “Synthesis and biological evaluation of 2-(3',4',5'-trimethoxybenzoyl)-3-aryl/arylaminobenzo[b]thiophene derivatives as a novel class of antiproliferative agents” (Eur J Med Chem, 2010).
The source made the active and inactive calls. The calls are words filed in the database; no cut-off is given here.

Assays:
[1] = tested on: HeLa; assay: Induction of apoptosis in human HeLa cells assessed as late apoptotic cells at 0.62 uM after 24 hrs using FITC-conjugated annexin V and propidium iodide staining by flow cytometry assay (RVb = 1.9 %); format: functional
[2] = tested on: HeLa; assay: Induction of apoptosis in human HeLa cells assessed as viable cells at 0.62 uM after 24 hrs using FITC-conjugated annexin V and propidium iodide staining by flow cytometry assay (RVb = 94.7 %); format: functional; conditions: read-out: Activity
[3] = tested on: HeLa; assay: Induction of apoptosis in human HeLa cells assessed as necrotic cells at 0.62 uM after 24 hrs using FITC-conjugated annexin V and propidium iodide staining by flow cytometry assay (RVb = 1.9 %); format: functional
[4] = tested on: Jurkat; assay: Antiproliferative activity against human Jurkat cells after 72 hrs by MTT assay; format: functional, cell-based
[5] = tested on: HeLa; assay: Induction of apoptosis in human HeLa cells assessed as late apoptotic cells at 5 uM after 24 hrs using FITC-conjugated annexin V and propidium iodide staining by flow cytometry assay (RVb = 1.9 %); format: functional
[6] = tested on: HeLa; assay: Induction of apoptosis in human HeLa cells assessed as late apoptotic cells at 2.5 uM after 24 hrs using FITC-conjugated annexin V and propidium iodide staining by flow cytometry assay (RVb = 1.9 %); format: functional
[7] = tested on: HeLa; assay: Upregulation of cyclin B1 protein expression in human HeLa cells after 24 to 48 hrs by Western blot analysis; format: functional, cell-based
How it was run: (§1)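 Treated cells washed twice in ice-cold PBS, lysed 30 min on ice, lysate cleared at 15000×g, 4 °C, 10 min; protein by BCA. 20 μg per lane on SDS-PAGE (7.5–15%), PVDF transfer, overnight block at 4 °C; primary antibodies 2 h at room temperature, peroxidase secondaries 60 min, ECL detection; β-actin loading control.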

[8] = Inhibition of tubulin polymerization after 20 mins by turbidimetry
[9] = tested on: HeLa; assay: Cell cycle arrest in human HeLa cells assessed as reduction of cells at S phase at 1.25 uM after 24 hrs using propidium iodide staining by flow cytometry; format: functional, cell-based
How it was run: (§2)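 Exponentially growing cells (5 × 10^5) exposed to graded compound levels, 0.312 to 5 μM, for 24 or 48 h; collected, fixed in ice-cold 70% ethanol, treated with lysis buffer containing RNase A and 0.1% Triton X-100, stained with propidium iodide; DNA content read by flow cytometry. Mean ± SEM of two independent experiments.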

[10] = tested on: HeLa; assay: Induction of apoptosis in human HeLa cells assessed as increase of Bcl-2 protein expression up to 2.5 uM after 24 to 48 hrs by Western blot analysis; format: functional, cell-based; how it was run: as §1
[11] = tested on: HeLa; assay: Induction of apoptosis in human HeLa cells assessed as loss of mitochondrial membrane potential after 24 to 48 hrs using Rho123 staining by flow cytometry; format: functional, cell-based
How it was run: (§3)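 After 24 or 48 h exposure, HeLa cells were pelleted, resuspended in HBSS with 0.1 μM rhodamine 123, held 20 min at 37 °C, spun and resuspended in HBSS; fluorescence read by flow cytometry. Mean ± S.E.M. of 3 independent experiments.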

[12] = tested on: HeLa; assay: Cell cycle arrest in human HeLa cells assessed as reduction of cells at G1 phase at 1.25 uM after 24 hrs using propidium iodide staining by flow cytometry; format: functional, cell-based; how it was run: as §2
[13] = tested on: K562; assay: Antiproliferative activity against human K562 cells after 72 hrs by MTT assay; format: functional, cell-based; conditions: K562, 72 h
[14] = tested on: HeLa; assay: Induction of apoptosis in human HeLa cells assessed as increase of Bax protein expression up to 2.5 uM after 24 to 48 hrs by Western blot analysis; format: functional, cell-based; how it was run: as §1
[15] = tested on: HeLa; assay: Cell cycle arrest in human HeLa cells assessed as hypodiploid peak at sub-G1 phase at 0.312 to 5 uM uM after 48 hrs using propidium iodide staining by flow cytometry; format: functional, cell-based; how it was run: as §2
[16] = tested on: HeLa; assay: Upregulation of p53 protein expression in human HeLa cells at up to 2.5 uM after 24 to 48 hrs by Western blot analysis; format: functional, cell-based; how it was run: as §1
[17] = tested on: Jurkat; assay: Cell cycle arrest in human Jurkat cells assessed as accumulation at G1 phase at 1.25 uM after 24 hrs using propidium iodide staining by flow cytometry relative to control; format: functional; how it was run: as §2
[18] = tested on: HeLa; assay: Antiproliferative activity against human HeLa cells assessed as cell viability after 72 hrs by MTT assay; format: functional, cell-based
How it was run: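 A549 and HeLa cells grown in DMEM with 10% FBS and penicillin/streptomycin. Plated at 8 × 10^3 cells/well and held 18 h at 37 °C in 5% CO2. Medium replaced with compound in complete medium at varied concentrations for 72 h at 37 °C, then MTT read.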

[19] = tested on: HeLa; assay: Induction of apoptosis in human HeLa cells assessed as early apoptotic cells at 5 uM after 24 hrs using FITC-conjugated annexin V and propidium iodide staining by flow cytometry assay (RVb = 1.5 %); format: functional
[20] = tested on: HeLa; assay: Cell cycle arrest in human HeLa cells assessed as accumulation at G2/M phase at 1.25 uM after 24 hrs using propidium iodide staining by flow cytometry relative to control; format: functional; how it was run: as §2
[21] = tested on: HeLa; assay: Induction of apoptosis in human HeLa cells assessed as loss of mitochondrial membrane potential at 0.625 to 2.5 uM using Rho123 staining by flow cytometry; format: functional, cell-based; conditions: TDE = time-dependent effect; how it was run: as §3
[22] = tested on: HeLa; assay: Induction of apoptosis in human HeLa cells assessed as caspase-3-mediated cleavage of PARP at 0.625 to 2.5 uM; format: functional, cell-based; conditions: TDE = time-dependent effect; how it was run: as §1
[23] = tested on: HeLa; assay: Induction of apoptosis in human HeLa cells assessed as viable cells at 2.5 uM after 24 hrs using FITC-conjugated annexin V and propidium iodide staining by flow cytometry assay (RVb = 94.7 %); format: functional; conditions: read-out: Activity
[24] = tested on: HeLa; assay: Induction of apoptosis in human HeLa cells assessed as necrotic cells at 1.25 uM after 24 hrs using FITC-conjugated annexin V and propidium iodide staining by flow cytometry assay (RVb = 1.9 %); format: functional
[25] = tested on: Jurkat; assay: Cell cycle arrest in human Jurkat cells assessed as accumulation at S phase at 1.25 uM after 24 hrs using propidium iodide staining by flow cytometry relative to control; format: functional; how it was run: as §2
[26] = tested on: HeLa; assay: Induction of apoptosis in human HeLa cells assessed as ROS production after 24 to 48 hrs using H2-DCFDA staining by flow cytometry; format: functional, cell-based
How it was run: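 ROS probe: after 24 or 48 h exposure, HeLa cells resuspended in HBSS with 0.1 μM H2DCFDA, incubated 30 min at 37 °C, spun and resuspended in HBSS; fluorescence recorded by flow cytometry, excitation 488 nm, emission 530 nm.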

[27] = tested on: Jurkat; assay: Cell cycle arrest in human Jurkat cells assessed as accumulation at G2/M phase at 1.25 uM after 24 hrs using propidium iodide staining by flow cytometry relative to control; format: functional; how it was run: as §2
[28] = tested on: Jurkat; assay: Cell cycle arrest in human Jurkat cells assessed as accumulation at G2/M phase after 24 hrs using propidium iodide staining by flow cytometry; format: functional, cell-based; how it was run: as §2
[29] = tested on: HeLa; assay: Induction of apoptosis in human HeLa cells assessed as caspase-3-mediated cleavage of PARP after 24 hrs by Western blot analysis; format: functional, cell-based; how it was run: as §1
[30] = tested on: HeLa; assay: Induction of apoptosis in human HeLa cells assessed as early apoptotic cells at 2.5 uM after 24 hrs using FITC-conjugated annexin V and propidium iodide staining by flow cytometry assay (RVb = 1.5 %); format: functional
[31] = tested on: Jurkat; assay: Cell cycle arrest in human Jurkat cells assessed as hypodiploid peak at sub-G1 phase at 0.312 to 5 uM uM after 48 hrs using propidium iodide staining by flow cytometry; format: functional, cell-based; how it was run: as §2

CCOc1ccc(Nc2c(C(=O)c3cc(OC)c(OC)c(OC)c3)sc3ccccc23)cc1
Activity [1]: 14.4%
viability at 0.62 µM [2]: 64.9%
Activity [3]: 15.5%
IC50 [4]: 300 nM
Activity [5]: 25.4%
Activity [6]: 24.9%
Activity [7]: Dose-dependent effect
IC50 [8]: 7200 nM
Activity [9]: Active
Activity [10]: Active
Activity [11]: Dose-dependent effect
Activity [12]: Active
IC50 [13]: 200 nM
Activity [14]: inactive
Activity [15]: Active
Activity [16]: inactive
Activity [17]: 10%
IC50 [18]: 700 nM
Activity [19]: 7.2%
Activity [20]: 85%
Activity [21]: tde
Activity [22]: tde
viability at 2.5 µM [23]: 49.4%
Activity [24]: 13.4%
Activity [25]: 18%
Activity [26]: Active
Activity [27]: 70%
Activity [28]: Dose-dependent effect
Activity [29]: Active
Activity [30]: 6.4%
Activity [31]: Active
